A short description of series [1]: Clearance in ICR mouse plasma at 1 mg/kg, iv measured upto 8 hrs by LC-MS/MS analysis. The series is classed as ADME, organism-based. In outline: (§1)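 Male ICR mice, 7–8 weeks, 30 ± 5 g; single dose 1 mg/kg iv or 10 mg/kg ip (n = 4 each). Carotid artery blood at 0, 0.08 (iv only), 0.25, 0.5, 1, 2, 4, 6, 8 h. Plasma precipitated with acetonitrile containing internal standard, quantified by LC–MS/MS. Parameters by non-compartmental analysis; AUClast by trapezoidal rule; values mean ± SD.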

Series [2] in a line: Cmax in ICR mouse plasma at 10 mg/kg, ip measured upto 8 hrs by LC-MS/MS analysis. The series is classed as ADME, organism-based. Also on record: route intraperitoneal, dose 10 mg/kg, time <=8. In outline:
as §1

For series [3], the target named is 5-hydroxytryptamine receptor 2B (Homo sapiens, UniProt P41595). Briefly: Binding affinity to 5-HT2BR (unknown origin). Summed up: (§2)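 Run by the NIMH Psychoactive Drug Screening Program as competition radioligand binding on crude membranes of cells expressing the recombinant receptor. Eleven dilutions (0.05 nM–50 μM, prepared at 5× assay concentration) were made in 50 mM Tris-HCl, 10 mM MgCl₂, 1 mM EDTA, pH 7.4. Incubation was 1.5 h at rt in the dark, followed by GF/B filtration (0.3% PEI) and scintillation counting. IC₅₀ was converted to Ki; at least triplicate.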
Sequence of 5-hydroxytryptamine receptor 2B (P41595 whole entry): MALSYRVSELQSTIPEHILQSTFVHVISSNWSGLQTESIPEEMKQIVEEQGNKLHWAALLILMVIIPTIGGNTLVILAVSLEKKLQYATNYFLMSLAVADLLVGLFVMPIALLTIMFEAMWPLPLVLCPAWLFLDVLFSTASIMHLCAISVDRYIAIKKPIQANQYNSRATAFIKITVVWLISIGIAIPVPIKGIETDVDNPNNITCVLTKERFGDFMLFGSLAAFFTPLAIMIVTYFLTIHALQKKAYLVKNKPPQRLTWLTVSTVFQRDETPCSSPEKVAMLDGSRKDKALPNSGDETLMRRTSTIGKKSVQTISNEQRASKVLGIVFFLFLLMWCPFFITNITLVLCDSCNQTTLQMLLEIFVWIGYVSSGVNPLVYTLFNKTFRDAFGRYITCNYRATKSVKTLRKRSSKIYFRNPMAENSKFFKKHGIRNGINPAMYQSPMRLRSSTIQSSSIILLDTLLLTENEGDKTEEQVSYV

Series [4] is described as follows: MRTinfinity in ICR mouse plasma at 10 mg/kg, ip measured upto 8 hrs by LC-MS/MS analysis. The class given is ADME, organism-based. Summed up: as §1
Series [5] has as its system Mus musculus. Briefly: Effect on wild type mouse assessed as time taken for duration of self grooming at 5 mg/kg, ip after 30 mins under 40 lux lighting (reference value: 43.7 +/- 10.8 sec). The series is classed as functional. Particulars: 0.5 h.
Series [6] concerns the target T1, 5-hydroxytryptamine receptor 7 (Homo sapiens, UniProt P34969). As to the kind of experiment: Agonist activity at 5-HT7R (unknown origin) transfected in HEK293 cells expressing tTA-dependent luciferase reporter and beta arrestin 2-TEV fusion gene assessed as beta arrestin recruitment incubated for 22 hrs by Tango assay. The class given is functional, cell-based. Particulars: hek293. In general terms: Reporter assays use an easily measured gene product as a stand-in for the process of interest.

Series [7] is described as follows: MRTinfinity in ICR mouse plasma at 1 mg/kg, iv measured upto 8 hrs by LC-MS/MS analysis. The class given is ADME, organism-based. In outline:
as §1

Another series concerns the target CYP3A4 (Homo sapiens, UniProt P08684). Briefly: Inhibition of CYP3A4 in human liver microsomes assessed as remaining activity at 10 uM using midazolam as substrate preincubated for 5 mins followed by addition of NADPH generating system and incubated for 15 mins by LC/MS relative to control. The class given is ADME. Particulars: probe midazolam, time 20 min, read-out: Activity. Summed up:
(§3)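 Human liver microsomes (0.25 mg/mL) in 0.1 M phosphate pH 7.4 with a five-substrate cocktail: phenacetin 50 μM, diclofenac 10 μM, S-mephenytoin 100 μM, dextromethorphan 5 μM, midazolam 2.5 μM. Compound at 0 (control) or 10 μM. Preincubated 5 min at 37 °C, NADPH-generating system added, 15 min at 37 °C. Stopped with acetonitrile plus internal standard; substrate metabolites measured by LC/MS.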

For series [8], the target named is 5-hydroxytryptamine receptor 1D (Homo sapiens, UniProt P28221). As to the kind of experiment: Binding affinity to 5-HT1DR (unknown origin). In outline: as §2
Sequence of 5-hydroxytryptamine receptor 1D (P28221 whole entry): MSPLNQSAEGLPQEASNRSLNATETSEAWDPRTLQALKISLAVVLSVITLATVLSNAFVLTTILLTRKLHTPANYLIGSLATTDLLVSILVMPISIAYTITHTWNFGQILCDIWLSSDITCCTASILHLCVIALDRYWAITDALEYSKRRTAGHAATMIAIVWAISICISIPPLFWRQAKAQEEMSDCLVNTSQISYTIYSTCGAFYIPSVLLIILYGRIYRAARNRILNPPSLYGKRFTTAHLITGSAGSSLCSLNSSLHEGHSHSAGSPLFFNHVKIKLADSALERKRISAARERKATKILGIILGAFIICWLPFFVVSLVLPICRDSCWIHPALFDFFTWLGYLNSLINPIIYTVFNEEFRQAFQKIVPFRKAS
Series [9] is described as follows: Half life in ICR mouse plasma at 10 mg/kg, ip measured upto 8 hrs by LC-MS/MS. The series is classed as ADME, organism-based. In outline: as §1
In series [10] the target is T1, 5-hydroxytryptamine receptor 7.
For series [11], the target named is 5-hydroxytryptamine receptor 1B (Homo sapiens, UniProt P28222). As to the kind of experiment: Binding affinity to 5-HT1BR (unknown origin). In outline: as §2
Sequence of 5-hydroxytryptamine receptor 1B (P28222 whole entry): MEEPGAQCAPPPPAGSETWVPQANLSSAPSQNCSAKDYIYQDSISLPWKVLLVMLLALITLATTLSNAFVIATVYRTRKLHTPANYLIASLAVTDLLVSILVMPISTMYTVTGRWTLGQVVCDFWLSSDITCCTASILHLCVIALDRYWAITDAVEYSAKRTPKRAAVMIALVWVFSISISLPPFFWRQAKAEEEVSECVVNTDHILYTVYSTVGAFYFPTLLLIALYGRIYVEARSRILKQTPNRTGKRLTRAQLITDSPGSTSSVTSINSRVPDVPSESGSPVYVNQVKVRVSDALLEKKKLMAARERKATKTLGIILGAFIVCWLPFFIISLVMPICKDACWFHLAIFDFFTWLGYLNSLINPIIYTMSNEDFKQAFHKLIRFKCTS
For series [12], the system named is Mus musculus. Briefly: Effect on wild type mouse assessed as time taken for duration of self grooming at 5 mg/kg, ip pretreated for 10 mins in presence of SB269970 followed by compound addition and measured after 30 mins under 40 lux lighting (reference value: 43.7 +/- 10.8 sec). Particulars: 0.5 h. The class given is functional.
Series [13] can be described thus: Half life in ICR mouse plasma at 1 mg/kg, iv measured upto 8 hrs by LC-MS/MS. The class given is ADME, organism-based. In outline:
as §1

For another series, the target named is CYP2D6 (Homo sapiens, UniProt P10635). Briefly: Inhibition of CYP2D6 in human liver microsomes assessed as remaining activity at 10 uM using dextromethorphan as substrate preincubated for 5 mins followed by addition of NADPH generating system and incubated for 15 mins by LC/MS relative to control. The series is classed as ADME. Particulars: probe dextromethorphan, time 20 min, read-out: Activity. In outline:
as §3
On the technique in general: Microsomes from liver hold many membrane-bound enzymes, among them those of drug oxidation.

Series [14] concerns the target T1, 5-hydroxytryptamine receptor 7. Briefly: Displacement of [3H] D-lysergic acid diethylamide from 5-HT7R (unknown origin) transfected in HEK293 cells incubated for 1.5 hrs by microbeta scintillation counter analysis. The series is classed as cell-based. Particulars: read-out: Ki. On the technique in general: Loss of bound radioactivity is the signal in a displacement assay; it reports binding, not function.

In series [15] the target is 5-hydroxytryptamine receptor 1E (Homo sapiens, UniProt P28566). As to the kind of experiment: Binding affinity to 5-HT1ER (unknown origin). In outline:
as §2

The next series deals with T2, CYP1A2 (Homo sapiens, UniProt P05177).
T2 sequence (P05177 whole entry): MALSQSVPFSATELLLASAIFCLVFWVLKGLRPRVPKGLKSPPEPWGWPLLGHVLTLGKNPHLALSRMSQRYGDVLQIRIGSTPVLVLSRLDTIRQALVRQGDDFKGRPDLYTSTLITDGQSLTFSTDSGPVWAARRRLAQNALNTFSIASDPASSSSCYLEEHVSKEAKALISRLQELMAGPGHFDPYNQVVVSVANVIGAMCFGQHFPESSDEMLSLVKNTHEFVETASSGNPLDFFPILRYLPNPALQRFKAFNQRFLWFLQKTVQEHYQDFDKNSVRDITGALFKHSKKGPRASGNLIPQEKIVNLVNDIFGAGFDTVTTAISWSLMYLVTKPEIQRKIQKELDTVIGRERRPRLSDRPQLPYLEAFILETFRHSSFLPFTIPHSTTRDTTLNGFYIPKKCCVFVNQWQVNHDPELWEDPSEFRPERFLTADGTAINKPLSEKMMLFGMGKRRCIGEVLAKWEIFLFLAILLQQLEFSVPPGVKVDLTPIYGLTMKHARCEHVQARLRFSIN
As to the kind of experiment: Inhibition of CYP1A2 in human liver microsomes assessed as remaining activity at 10 uM using phenacetin as substrate preincubated for 5 mins followed by addition of NADPH generating system and incubated for 15 mins by LC/MS relative to control. The class given is ADME. Particulars: probe phenacetin, time 20 min, read-out: Activity. In outline:
as §3

Series [16] can be described thus: Stability of compound in human liver microsomes assessed as compound remaining at 1 uM preincubated for 5 mins followed by addition of NADPH generating system and incubated for 30 mins by LC/MS relative to control. The series is classed as ADME, Microsome. The note with it: time 35 min, read-out: Stability. Summed up:
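Human liver microsomes (0.5 mg/mL) in 0.1 M phosphate pH 7.4 with compound at 1 μM. Preincubated 5 min at 37 °C, then NADPH-generating system added and incubated 30 min at 37 °C. Quenched with acetonitrile containing internal standard, centrifuged, and supernatant analysed by LC/MS as percent compound remaining; verapamil as reference.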

What is called clearance is the volume of plasma or blood freed of the substance per unit of time. A word on the Cmax: it is the peak of the concentration-time curve. The Ki is the dissociation constant of the complex between target and ligand, obtained from inhibition or displacement. As a reminder, the MRT inf is a mean duration of stay, worked out from the concentration-time curve. A word on the EC50: it is the concentration that produces a half-maximal response. One may read the half-life as the time needed for the level to fall by half in the phase considered. A low value points to fast loss.

T1 sequence (P34969 whole entry, the tested form may be a part): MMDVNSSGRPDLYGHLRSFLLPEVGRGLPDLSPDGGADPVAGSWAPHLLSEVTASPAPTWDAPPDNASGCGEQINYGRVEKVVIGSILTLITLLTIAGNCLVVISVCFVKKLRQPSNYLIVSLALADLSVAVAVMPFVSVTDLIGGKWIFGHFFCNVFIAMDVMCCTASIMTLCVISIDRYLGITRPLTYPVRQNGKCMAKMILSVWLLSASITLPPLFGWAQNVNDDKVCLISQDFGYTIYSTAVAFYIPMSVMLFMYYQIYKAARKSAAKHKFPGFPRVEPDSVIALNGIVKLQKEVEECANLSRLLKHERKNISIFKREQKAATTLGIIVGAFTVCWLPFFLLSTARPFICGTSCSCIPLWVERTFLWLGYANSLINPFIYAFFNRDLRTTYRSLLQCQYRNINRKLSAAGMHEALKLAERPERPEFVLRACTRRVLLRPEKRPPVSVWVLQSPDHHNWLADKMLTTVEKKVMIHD
Sequence of CYP2D6 (P10635 whole entry): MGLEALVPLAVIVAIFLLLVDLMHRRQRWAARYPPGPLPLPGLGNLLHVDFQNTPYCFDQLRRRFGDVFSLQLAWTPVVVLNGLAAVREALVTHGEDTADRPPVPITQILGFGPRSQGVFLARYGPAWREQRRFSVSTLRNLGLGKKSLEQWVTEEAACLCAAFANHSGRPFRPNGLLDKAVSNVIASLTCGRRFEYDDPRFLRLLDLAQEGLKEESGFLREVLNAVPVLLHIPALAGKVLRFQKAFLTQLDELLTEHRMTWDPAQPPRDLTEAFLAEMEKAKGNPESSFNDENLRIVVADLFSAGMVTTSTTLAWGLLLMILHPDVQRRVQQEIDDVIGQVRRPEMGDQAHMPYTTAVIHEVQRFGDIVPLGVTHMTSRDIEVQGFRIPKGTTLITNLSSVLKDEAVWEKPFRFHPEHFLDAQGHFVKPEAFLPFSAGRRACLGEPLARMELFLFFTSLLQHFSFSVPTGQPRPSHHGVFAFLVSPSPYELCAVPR
Sequence of 5-hydroxytryptamine receptor 1E (P28566 whole entry): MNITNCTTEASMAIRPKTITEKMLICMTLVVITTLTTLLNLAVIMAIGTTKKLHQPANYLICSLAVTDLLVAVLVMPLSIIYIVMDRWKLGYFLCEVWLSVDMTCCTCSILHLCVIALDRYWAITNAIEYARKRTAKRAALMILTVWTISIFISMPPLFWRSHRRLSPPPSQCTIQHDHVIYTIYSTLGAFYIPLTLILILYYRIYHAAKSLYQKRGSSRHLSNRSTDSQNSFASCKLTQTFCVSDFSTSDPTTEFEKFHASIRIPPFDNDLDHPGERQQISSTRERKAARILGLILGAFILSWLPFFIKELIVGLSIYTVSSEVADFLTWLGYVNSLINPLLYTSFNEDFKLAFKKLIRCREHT
Sequence of CYP3A4 (P08684 whole entry): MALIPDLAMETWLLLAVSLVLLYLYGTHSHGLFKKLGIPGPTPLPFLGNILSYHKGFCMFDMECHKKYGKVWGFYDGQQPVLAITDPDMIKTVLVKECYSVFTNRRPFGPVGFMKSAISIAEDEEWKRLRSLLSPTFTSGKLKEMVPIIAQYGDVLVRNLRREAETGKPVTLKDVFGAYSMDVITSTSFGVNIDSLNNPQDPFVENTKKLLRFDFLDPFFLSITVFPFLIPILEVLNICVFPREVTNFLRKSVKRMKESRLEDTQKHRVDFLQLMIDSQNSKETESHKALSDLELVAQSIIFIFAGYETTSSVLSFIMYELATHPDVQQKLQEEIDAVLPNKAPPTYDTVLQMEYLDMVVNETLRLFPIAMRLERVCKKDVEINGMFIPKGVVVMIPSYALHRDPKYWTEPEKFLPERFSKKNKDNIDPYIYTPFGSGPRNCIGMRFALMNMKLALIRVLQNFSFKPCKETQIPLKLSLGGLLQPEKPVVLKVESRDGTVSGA

`CCNCCc1ccc(Cl)c(-c2ccccc2OC)c1.Cl`: the clearance in series [1] stood at 478 mL/min/kg. This molecule returned a peak concentration (Cmax) in [2] of 348 ng/mL. Besides, the Ki in series [3] was found to be 130 nM; in series [8], 5.3 nM; in series [11] it was 580 nM; in [14], 2.8 nM; in series [15] it was 2600 nM. The MRT inf came out at 78 min in [4] and 42 min in series [7]. Also, the Time with Mus musculus [5] is listed as 107 s; in the series on Mus musculus [12] it was 70.8 s. The EC50 entry is “Not Active” in [6] and 180 nM in [10]. In addition, the figures for the activity at 0.25 h, 10 µM on CYP3A4, at CYP2D6 and on CYP1A2 were 98.5%, 88.7% and 94.3%, respectively. The results for the half-life in series [9] and in series [13] were 60 min and 30 min, respectively. In addition, the remaining at 0.5 h, 1 µM in series [16] came out at 71.5%.

These data come from ChEMBL document CHEMBL5038590, “Discovery of G Protein-Biased Ligands against 5-HT7R” (J Med Chem, 2021).
